Screening data from PubChem.
Hits are enriched below; roughly 2.9% of the tested compounds scored in any of these assays.
DENV2 CPE rescue – inhibitors of DENV2 cytopathic effect. DENV2-infected cells, cytopathic effect rescue, plate reader. CPE inhibition, % at 9.99 µM. 350,000 compounds, 1.7% hits; in the data active = CPE inhibition above about 20%, passing the limit was not always enough; inconclusive = no clear call, values can overlap the other calls; tested in BHK-21 cells
SIRT5 inh – sirtuin-5 (human) deacylase inhibition; Q9NXA8; Purified SirT5, succinyl-peptide AMC, trypsin-coupled fluorescence; inhibition, % at 15 µM; 330,000 compounds, 1.1% hits; AID 652115; in the data active = inhibition above about 15%; inconclusive = no clear call, values can overlap the other calls
Target sequence (Q9NXA8 whole entry, looked up): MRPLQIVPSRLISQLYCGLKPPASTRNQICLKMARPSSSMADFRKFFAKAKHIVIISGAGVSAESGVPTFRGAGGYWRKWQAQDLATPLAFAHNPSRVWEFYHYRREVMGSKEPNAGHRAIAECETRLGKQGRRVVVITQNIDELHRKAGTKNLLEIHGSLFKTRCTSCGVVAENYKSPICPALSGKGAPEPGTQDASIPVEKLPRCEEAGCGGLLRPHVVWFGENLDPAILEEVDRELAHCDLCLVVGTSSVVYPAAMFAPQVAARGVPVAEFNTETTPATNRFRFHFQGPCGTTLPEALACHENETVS
E-sel inducer – E-selectin induction on HUVECs | HUVEC E-selectin immunofluorescence imaging; normalized: neutral wells 0, TNF-alpha wells 100 | activation, % at 7.58 µM | 260,000 compounds, 0.37% hits | AID 686992;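 active = mean E-selectin-positive cell signal at least 10% of the positive control, reached in at least 60% of replicates, without over 20% cell loss; inconclusive = no rule given, readout overlaps actives, possibly toxicity-flagged; inactive = the rest, including those meeting only one limit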
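Read-out basis: % PE-positive cells; Test system: HUVEC primary endothelial cells; Technique: immunofluorescence imaging; Dosing: single-point compound dose.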
Large screens that a line does not name were inactive; ! = not confirmed by another sample.

O=C(CSc1ccc2nnc(-c3ccccn3)n2n1)N1CCOCC1	none (no result: SIRT5 inh, E-sel inducer)
C[C@H](CO)N1C[C@H](C)[C@H](CN(C)Cc2ccc(-c3ccccc3)cc2)Oc2ccc(NC(=O)C3CC3)cc2CC1=O	none
COc1cc(CN(C)CC2CCCN(CCc3ccccc3F)C2)cc(Cl)c1OC (stereo not drawn)	none (no result: E-sel inducer)
CCc1cccc(C)c1NC(=O)CCCN1C(=O)NC(C)(C)C1=O	E-sel inducer 27
CCOC(=O)N(C)C[C@@H]1OCc2ccccc2-c2ccccc2C(=O)N([C@H](C)CO)C[C@@H]1C	none
COc1ccc(OC)c(S(=O)(=O)NC(=O)C2(C)CCN2C(=O)c2ccco2)c1 (stereo not drawn)	none
C[C@@H]1CCCCO[C@@H](CN(C)S(=O)(=O)c2ccc(F)cc2)[C@@H](C)CN([C@@H](C)CO)C(=O)c2cc(NS(=O)(=O)c3ccc(Cl)cc3)ccc2O1	none
O=C(CN1CCN(c2ccccc2)CC1)Nc1ccc2c(c1)OCCO2	none
CN(C)S(=O)(=O)c1ccccc1C#N	none (no result: E-sel inducer)
Cc1ccccc1-c1cc(C(=O)NCc2ccc(OC(F)(F)F)cc2)nn1CC1CC(c2cccc([N+](=O)[O-])c2)=NO1 (stereo not drawn)	none
C[C@H]1CN([C@@H](C)CO)S(=O)(=O)c2ccc(C#Cc3ccccc3)cc2O[C@H]1CN(C)CC1CC1	DENV2 CPE rescue 35
CCOc1ccc(C2NC(=O)NC(C)=C2C(=O)OCc2ccccc2)cc1 (stereo not drawn)	none (no result: E-sel inducer)
O=C(CN(c1ccccc1)S(=O)(=O)c1ccc(F)cc1)NC1CCS(=O)(=O)C1 (stereo not drawn)	none (no result: SIRT5 inh)
COc1ccc(NC(=O)Nc2ccc3c(c2)C(=O)N([C@H](C)CO)C[C@@H](C)[C@H](CN(C)C(=O)Nc2ccc(F)cc2)OCCCC[C@@H](C)O3)cc1	none
O=C(C1=NN[C@@H]2C(=O)N(c3ccccc3C(F)(F)F)C(=O)[C@H]12)c1cnccn1	E-sel inducer 27.2 (no result: SIRT5 inh)
CCCNC(=O)N(C)C[C@@H]1Oc2ncc(C3=CCCC3)cc2C(=O)N([C@H](C)CO)C[C@H]1C	E-sel inducer 58
CN1CCN(C(=O)C2=C[C@H](c3ccc(C(F)(F)F)cc3)C[C@H](OCc3ccc(CO)cc3)O2)CC1	DENV2 CPE rescue 46.7!
COC(=O)C[C@H]1CC[C@H]2[C@@H](COc3ccc(NC(=O)c4cnccn4)cc3C(=O)N2C)O1	DENV2 CPE rescue 143.6
C[C@H]1CN([C@@H](C)CO)S(=O)(=O)c2ccc(C#CC3(O)CCCC3)cc2O[C@@H]1CN(C)C(=O)c1cccnc1	none (no result: E-sel inducer)
Cc1noc(C)c1NC(=O)Nc1ccc2c(c1)C(=O)N([C@H](C)CO)C[C@@H](C)[C@@H](CN(C)C(=O)Nc1c(C)noc1C)OCCCC[C@@H](C)O2	none
O=C(C1CCCCC1)N1CC2(C1)[C@H](c1ccccc1)[C@@H](CO)N2Cc1nccs1	none
Cc1cc(C(=O)CCl)c(C)n1CCc1ccccc1	none (no result: E-sel inducer)
C[n+]1ccccc1/C=C/c1cc(Br)ccc1O	none (no result: E-sel inducer)
CC(C)CC1C(=O)N(Cc2cn(Cc3ccco3)nn2)CCS(=O)(=O)N1Cc1ccc(-c2ccc(Cl)cc2)cc1 (stereo not drawn)	DENV2 CPE rescue 22.6 (no result: E-sel inducer)
C[C@H](CO)N1C[C@H](C)[C@@H](CN(C)C(=O)Nc2cc(F)ccc2F)Oc2cc(-c3cccc(C#N)c3)ccc2S1(=O)=O	none
COc1ccc(S(=O)(=O)N(C)C[C@H]2Oc3cc(C#CC4CC4)ccc3S(=O)(=O)N([C@@H](C)CO)C[C@@H]2C)cc1	SIRT5 inh 22
CCCC(=O)N(Cc1cc(=O)[nH]c2ccccc12)c1cccc(C)c1	DENV2 CPE rescue 29
CCOc1ccc2[nH]c(C)c(CN3CCOCC3)c(=O)c2c1	none (no result: E-sel inducer)
C[C@H](CO)N1C[C@H](C)[C@H](CN(C)Cc2cncnc2)Oc2cc(C3=CCCCC3)ccc2S1(=O)=O	DENV2 CPE rescue 30
C/C(=N/Nc1ccc(C(=O)O)cc1)c1ccc2c(c1)Nc1ccccc1S2	DENV2 CPE rescue inconclusive, SIRT5 inh 24.4
CCCCN(C(=O)CC(c1ccccc1)c1ccccc1)c1c(N)n(CCC)c(=O)[nH]c1=O	none
COc1cnn(-c2ccccc2)c(=O)c1OC	none (no result: E-sel inducer)
CCOC(=O)[C@H]1[C@H]2COc3ccc(Cl)cc3[C@@H]2N2C(=O)c3ccc(C)cc3NC(=O)[C@@]12C	none (no result: SIRT5 inh)
C[C@@H]1CN([C@@H](C)CO)C(=O)Cc2cc(NC(=O)CCCCCC(=O)Nc3ccccc3N)ccc2O[C@@H]1CN(C)C(=O)Nc1cccc2ccccc12	none
CC1CCCC(NC(=O)COC(=O)CCC(=O)c2cccs2)C1C (stereo not drawn)	none
COc1ccc([Si](C)(C)[C@@H]2[C@@H](CCO)O[C@]3(C(=O)N(Cc4ccccc4)c4ccc(N5CCOC5=O)cc43)[C@H]2C)cc1	none (no result: E-sel inducer)
CCOc1ccc2[nH]cc(S(=O)(=O)c3ccc(Cl)cc3)c(=O)c2c1	none (no result: SIRT5 inh, E-sel inducer)
Cc1ccc(CN(C)C[C@@H]2OCc3cnnn3CCCC(=O)N([C@H](C)CO)C[C@@H]2C)cc1	SIRT5 inh 18
CO[C@@H]1CN(C)C(=O)c2ccc(NC(=O)Nc3cc(F)ccc3F)cc2OC[C@H](C)N(C(=O)c2ccccn2)C[C@H]1C	DENV2 CPE rescue 26 (no result: SIRT5 inh)
Cc1csc(=Nc2cccnc2)n1CC1CCCCC1	none (no result: E-sel inducer)
CCNC(=O)C[C@@H]1CC[C@@H]2[C@@H](COc3ccc(NC(=O)c4ccccc4Cl)cc3C(=O)N2C)O1	none (no result: SIRT5 inh, E-sel inducer)
C[C@@H]1CN([C@@H](C)CO)C(=O)CCCn2cc(nn2)CO[C@H]1CN(C)S(=O)(=O)c1cccc(F)c1	none
O=C(Cc1cccnc1)N1CC(=O)N2[C@H](C1)[C@H](c1ccc(C3=CCCC3)cc1)[C@@H]2CO	DENV2 CPE rescue 36.2
CCNC(=O)[C@H]1[C@H](CO)[C@H]2Cn3c(cccc3=O)[C@H]2N1Cc1cccc(F)c1	none
CC1C(=O)N2CCCc3cc(S(=O)(=O)NCCc4ccccc4)cc1c32 (stereo not drawn)	SIRT5 inh 72 (no result: E-sel inducer)
C[C@H]1CN([C@@H](C)CO)S(=O)(=O)c2ccc(/C=C/c3ccccc3)cc2O[C@@H]1CN(C)C(=O)Nc1ccc(F)cc1	SIRT5 inh 27.7
COc1ccc(-c2nc(SCC(=O)Nc3cccc(S(N)(=O)=O)c3)n[nH]2)cc1	none
COc1ccc(CN(C)C[C@@H]2OCCCC[C@H](C)Oc3ccc(NC(=O)CCC(F)(F)F)cc3C(=O)N([C@H](C)CO)C[C@H]2C)cc1	DENV2 CPE rescue 61.7
COc1ccc(S(=O)(=O)N(C)C[C@H]2OCc3ccccc3-c3c(n(C)c4ccccc34)C(=O)N([C@H](C)CO)C[C@@H]2C)cc1	none
CC(C)(C)OC(=O)N(CCc1ccccc1)Cc1ccc(OCc2cccc(NC(=O)C3CC3)c2)cc1	SIRT5 inh 18
CCCC(=O)Nc1ccc2c(c1)C(=O)N(C)C[C@H](OC)[C@H](C)CN(Cc1ccccn1)[C@H](C)CO2	none
N#Cc1c(NC(=O)COC(=O)c2ccc(O)cc2O)sc2c1CCC2	DENV2 CPE rescue inconclusive
CCC(=O)Nc1c(C(=O)Nc2ccc3c(c2)OCCO3)oc2ccccc12	none
O=C(CCNS(=O)(=O)c1ccc(OC(F)(F)F)cc1)N1CCCC1	none
C[C@H]1CN([C@@H](C)CO)C(=O)c2cc(NC(=O)Cn3cnnn3)ccc2O[C@H]1CN(C)Cc1ccc(-c2ccccc2)cc1	DENV2 CPE rescue 33
Cc1ccc(-n2ncc3c(=O)n(CC(N)=O)cnc32)cc1C	none (no result: E-sel inducer)
